# Source: ChEMBL document CHEMBL4033697, “Synthesis of methanesulphonamido-benzimidazole derivatives as gastro-sparing antiinflammatory agents with antioxidant effect” (Bioorg Med Chem Lett, 2017)
# Key:
# Rattus norvegicus [1] = assay: Anti-inflammatory activity in rat assessed as reduction in carrageenan-induced paw edema at 5 mg/kg, po measured after 5 hrs by plethysmographic method relative to control; format: functional; parameters: scale not given: the % may be the effect or the level left
# Method in brief: (§1)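 Rats; carrageenan in 0.9% saline injected into paw; compound suspended in 0.5% w/v CMC given orally 30 min after carrageenan, three graded doses per compound. Paw volume by plethysmograph before and at intervals after treatment; values at 5 h. % reduction in edema = (1 − Vt/Vc) × 100 versus carrageenan control; ED50 from the three graded doses; one-way ANOVA.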
# Rattus norvegicus [2] = assay: Anti-inflammatory activity in rat assessed as reduction in carrageenan-induced paw edema at 25 mg/kg, po measured after 5 hrs by plethysmographic method relative to control; format: functional; parameters: scale not given: the % may be the effect or the level left; method in brief: as §1
# Rattus norvegicus [3] = assay: Anti-inflammatory activity in rat assessed as reduction in carrageenan-induced paw edema at 75 mg/kg, po measured after 5 hrs by plethysmographic method relative to control; format: functional; parameters: scale not given: the % may be the effect or the level left; method in brief: as §1
# Rattus norvegicus [4] = assay: Anti-inflammatory activity in po dosed rat assessed as reduction in carrageenan-induced paw edema measured after 5 hrs by plethysmographic method; format: functional; method in brief: as §1
# Rattus norvegicus [5] = assay: Toxicity in rat model of carrageenan-induced paw edema assessed as behavioral changes at 5 to 75 mg/kg, po measured during compound dosing; format: organism-based; conditions: in vivo
# [6] = Antioxidant activity of the compound in phosphate buffer at pH 6.6 assessed as potassium ferric cyanide ion reducing activity at 1 umol/ml after 20 mins by spectrophotometric method relative to control; format: functional; parameters: scale not given: the % may be the effect or the level left
# Method in brief: (§2)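 Methanolic sample (1.0–50.0 […], units as printed) mixed with 0.2 M phosphate buffer pH 6.6 and 1% K3Fe(CN)6, 50 °C for 20 min; cooled, 10% TCA added, aliquot diluted with water plus 0.1% FeCl3, 10 min stand. A700 read against a methanol control; triplicate. Reducing power (%) = [(Atest − Acontrol)/Atest] × 100; EC50 derived; ascorbic acid standard.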
# [7] = Antioxidant activity of the compound in phosphate buffer at pH 6.6 assessed as potassium ferric cyanide ion reducing activity at 2.5 umol/ml after 20 mins by spectrophotometric method relative to control; format: functional; parameters: scale not given: the % may be the effect or the level left; method in brief: as §2
# [8] = Antioxidant activity of the compound in phosphate buffer at pH 6.6 assessed as potassium ferric cyanide ion reducing activity at 5 umol/ml after 20 mins by spectrophotometric method relative to control; format: functional; parameters: scale not given: the % may be the effect or the level left; method in brief: as §2
# [9] = Antioxidant activity of the compound in phosphate buffer at pH 6.6 assessed as potassium ferric cyanide ion reducing activity at 10 umol/ml after 20 mins by spectrophotometric method relative to control; format: functional; parameters: scale not given: the % may be the effect or the level left; method in brief: as §2
# [10] = Antioxidant activity of the compound in phosphate buffer at pH 6.6 assessed as potassium ferric cyanide ion reducing activity at 25 umol/ml after 20 mins by spectrophotometric method relative to control; format: functional; parameters: scale not given: the % may be the effect or the level left; method in brief: as §2
# [11] = Antioxidant activity of the compound in phosphate buffer at pH 6.6 assessed as potassium ferric cyanide ion reducing activity at 50 umol/ml after 20 mins by spectrophotometric method relative to control; format: functional; parameters: scale not given: the % may be the effect or the level left; method in brief: as §2
# [12] = Antioxidant activity of the compound in phosphate buffer at pH 6.6 assessed as potassium ferric cyanide ion reducing activity after 20 mins by spectrophotometric method; format: functional; method in brief: as §2
# Rattus norvegicus [13] = assay: Ulcerogenicity in rat model of carrageenan-induced paw edema assessed as diameter of lesion in gastric wall at 5 mg/kg, po measured after 5 hrs; format: toxicity, organism-based; conditions: in vivo
# Method in brief: (§3)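 After oral dosing in 0.5% CMC in the carrageenan paw model, rats were killed by cervical dislocation. Stomachs were inflated with 2% formalin, immersed 10 min to fix, and opened along the greater curvature. Longest lesion diameters were summed as a total lesion score (mm) per animal and averaged per group. Rofecoxib served as negative control and indomethacin as positive control.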
# Rattus norvegicus [14] = assay: Ulcerogenicity in rat model of carrageenan-induced paw edema assessed as diameter of lesion in gastric wall at 25 mg/kg, po measured after 5 hrs; format: toxicity, organism-based; conditions: in vivo; method in brief: as §3
# Rattus norvegicus [15] = assay: Ulcerogenicity in rat model of carrageenan-induced paw edema assessed as diameter of lesion in gastric wall at 75 mg/kg, po measured after 5 hrs; format: toxicity, organism-based; conditions: in vivo; method in brief: as §3
# Rattus norvegicus [16] = assay: Anti-inflammatory activity in rat assessed as reduction in carrageenan-induced paw edema at 10 mg/kg, po measured after 5 hrs by plethysmographic method relative to control; format: functional; parameters: scale not given: the % may be the effect or the level left; method in brief: as §1
# Rattus norvegicus [17] = assay: Ulcerogenicity in rat model of carrageenan-induced paw edema assessed as diameter of lesion in gastric wall at 10 mg/kg, po measured after 5 hrs; format: toxicity, organism-based; conditions: in vivo; method in brief: as §3
# Rattus norvegicus [18] = assay: Anti-inflammatory activity in rat assessed as reduction in carrageenan-induced paw edema at 2.5 mg/kg, po measured after 5 hrs by plethysmographic method relative to control; format: functional; parameters: scale not given: the % may be the effect or the level left; method in brief: as §1
# Rattus norvegicus [19] = assay: Anti-inflammatory activity in rat assessed as reduction in carrageenan-induced paw edema at 40 mg/kg, po measured after 5 hrs by plethysmographic method relative to control; format: functional; parameters: scale not given: the % may be the effect or the level left; method in brief: as §1
# Rattus norvegicus [20] = assay: Toxicity in rat model of carrageenan-induced paw edema assessed as behavioral changes at 2.5 to 40 mg/kg, po measured during compound dosing; format: organism-based; conditions: in vivo
# Rattus norvegicus [21] = assay: Ulcerogenicity in rat model of carrageenan-induced paw edema assessed as diameter of lesion in gastric wall at 2.5 mg/kg, po measured after 5 hrs; format: toxicity, organism-based; conditions: in vivo; method in brief: as §3
# Rattus norvegicus [22] = assay: Ulcerogenicity in rat model of carrageenan-induced paw edema assessed as diameter of lesion in gastric wall at 40 mg/kg, po measured after 5 hrs; format: toxicity, organism-based; conditions: in vivo; method in brief: as §3
Structure (SMILES),Activity (Rattus norvegicus [1]),Activity (Rattus norvegicus [2]),Activity (Rattus norvegicus [3]),ED50 (Rattus norvegicus [4]),Activity (Rattus norvegicus [5]),Activity [6],Activity [7],Activity [8],Activity [9],Activity [10],Activity [11],EC50 [12],Activity (Rattus norvegicus [13]),Activity (Rattus norvegicus [14]),Activity (Rattus norvegicus [15]),also measured
CCCCCCn1c(CCC)nc2cc([N+](=O)[O-])ccc21,51.87%,61.26%,78.25%,3.97 mg/kg,Non-Toxic,0.9%,2.8%,6.8%,17.9%,30.1%,45.9%,> 50 mM,0.22 mm,0.54 mm,1.26 mm,
CCCCCCn1c(CCC)nc2cc(N)ccc21,33.13%,49.8%,69.13%,5.16 mg/kg,Non-Toxic,6%,12.9%,34.5%,48%,57.1%,65.9%,10.3 mM,0.27 mm,0.52 mm,1.06 mm,
COc1ccc2c(c1)c(CC(=O)O)c(C)n2C(=O)c1ccc(Cl)cc1 [INDOMETHACIN],,,,2.2 mg/kg,,,,,,,,,,,,Activity (Rattus norvegicus [16]): 75%; Activity (Rattus norvegicus [17]): 19.4 mm
CCCCCCn1c(CCC)nc2cc(NS(C)(=O)=O)ccc21,,,,2.45 mg/kg,,10.6%,29.2%,49.7%,66.5%,69.6%,75.4%,5.1 mM,,,,Activity (Rattus norvegicus [16]): 86.36%; Activity (Rattus norvegicus [18]): 50.18%; Activity (Rattus norvegicus [19]): 97.62%; Activity (Rattus norvegicus [20]): Non-Toxic; Activity (Rattus norvegicus [17]): 0.69 mm; Activity (Rattus norvegicus [21]): 0.2 mm; Activity (Rattus norvegicus [22]): 1.02 mm
CCCc1nc2cc([N+](=O)[O-])ccc2[nH]1,2.27%,6.82%,6.82%,,Non-Toxic,,,,,,,,0 mm,0.22 mm,0.32 mm,
CCCc1nc2ccccc2[nH]1,0.45%,53.18%,77.27%,5.53 mg/kg,Non-Toxic,,,,,,,,0.1 mm,0.2 mm,0.42 mm,
CCCCCn1c(CCC)nc2cc(N)ccc21,45.91%,54.36%,66.36%,5.47 mg/kg,Non-Toxic,8.7%,18.7%,30.2%,49%,60.1%,67.3%,10.2 mM,0.27 mm,0.52 mm,1.06 mm,
CCCCCn1c(CCC)nc2cc(NS(C)(=O)=O)ccc21,,,,2.55 mg/kg,,15.4%,32.7%,58%,66.5%,72.8%,79.1%,3.7 mM,,,,Activity (Rattus norvegicus [16]): 86.36%; Activity (Rattus norvegicus [18]): 48.18%; Activity (Rattus norvegicus [19]): 95.64%; Activity (Rattus norvegicus [20]): Non-Toxic; Activity (Rattus norvegicus [17]): 0.5 mm; Activity (Rattus norvegicus [21]): 0.25 mm; Activity (Rattus norvegicus [22]): 1.01 mm
CCCCCn1c(CCC)nc2cc([N+](=O)[O-])ccc21,63.64%,68.18%,68.18%,4.8 mg/kg,Non-Toxic,0.4%,2.1%,5.8%,10.7%,20.8%,39.8%,> 50 mM,0.33 mm,0.69 mm,1.03 mm,
CCCCn1c(CCC)nc2cc([N+](=O)[O-])ccc21,29.55%,47.73%,52.27%,4.79 mg/kg,Non-Toxic,0.6%,2.5%,6.8%,16.8%,29.2%,45.4%,> 50 mM,0.35 mm,0.7 mm,1.04 mm,
O=C1O[C@H]([C@@H](O)CO)C(O)=C1O [ASCORBIC ACID],,,,,,6.8%,15.5%,39.8%,60.8%,65.2%,69.4%,7.4 mM,,,,
CCCCn1c(CCC)nc2cc(N)ccc21,59.09%,56.82%,59.09%,5.52 mg/kg,Non-Toxic,6.3%,15.4%,29.9%,44.8%,55.6%,62.5%,18.2 mM,0.28 mm,0.54 mm,1.13 mm,
